Results on eight substances are retold here after article PMC8500941 (Molecular cell, 2021).

Series [1] has as its system W102 of DnaK. Briefly: Tryptophan fluorescence assay. It counts as biochemical, Escherichia coli. The note with it: for wavelength of maximal W102 fluorescence: 1 μM DnaK, buffer A pH 7.5, ~25°C, excitation 290 nm; for W102 fluorescence of D148 mutants (in words): ATP and ADP, compared with wild-type levels. The essentials:
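Protein: full-length DnaK with C-terminal His6, expressed in BB205 and purified by HisTrap then HiTrap Q. Protein (1 μM final) preincubated 2 min with 2 mM ATP or ADP in buffer A (25 mM Hepes-KOH pH 7.5, 100 mM KCl, 10 mM Mg(OAc)2). Emission 300–400 nm recorded at ~25°C. Spectra normalised to ADP peak = 1.0. ATP-versus-ADP peak-wavelength shift compared.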

Series [2] deals with DnaK. The note with it: for rate of ATP hydrolysis, basal: buffer A pH 7.5, single-turnover; for kcat (ATP hydrolysis): single-turnover, constitutively stimulated state (k′ = kcat); for ATP hydrolysis (in words): intrinsic / low peptide concentration, compared with WT.
In series [3] the test system is yeast Ssa1 and E. coli DnaK. The note with it: heat shock; ref Liu & Hendrickson, 2007; cited from earlier work.
Series [4] deals with DnaK. The note with it: from d with KD^0S 1.73 μM; 20°C.
In series [5] the test system is dnaK deletion strain BB205 E. coli cells. Briefly: Cell viability tests. The format is cell-based, Escherichia coli. The note with it: growth on LB agar at elevated temperature (37°C to 40°C), 20 μM IPTG. In short, it runs like this:
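DnaK-dependence test: pBB46 plasmids (ampR) carrying mutant dnaK transformed into BB205 (camR kanR). Fresh overnight culture from each fresh transformation, serially diluted, spotted on LB with 50 μg/ml ampicillin, 25 μg/ml kanamycin, 25 μg/ml chloramphenicol, 20 μM IPTG. Grown overnight at 37°C to 40°C, with control plates at 30°C. Viability scored from growth.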

In series [6] the test system is DnaK. The note with it: from biochemical assays of this paper.

Entries after “also recorded” stand apart in the source; their conditions may differ.

For the substance “WT DnaK: full-length wild-type E. coli Hsp70 DnaK”, the “wavelength of maximal W102 fluorescence” value amounted to 342 nm in series [1] (2 mM ADP) and 335 nm in series [1] (2 mM ATP). Besides, in series [1] (ATP as compared with ADP), the “W102 fluorescence change (in words)” value was “quenched and blue shifted”. For the same substance, in series [2] (basal, 20°C), the “rate of ATP hydrolysis, basal” value was 0.012 min⁻¹.
In the case of D148V, the “W102 fluorescence of D148 mutants (in words)” value in series [1] is “quenched and blue-shifted to beyond wild-type levels”.
As for N170D, the “rate of ATP hydrolysis, basal” value in series [2] (basal, 20°C) is 0.37 min⁻¹. In series [2] (basal, 20°C, versus WT), the “enhancement of basal ATP hydrolysis over WT” value stood at 31 fold. The “phenotype of mutants (in words)” value in series [3] is reported as “profoundly defective”.
As to “WT∷NR: DnaK (residues 1–609) fused through a flexible linker to the NRLLLTG heptapeptide”, the “kcat (ATP hydrolysis)” value in series [2] (20°C) was determined as 0.00455 ± 0.00013 s⁻¹. Also, the “KeqS = [R] / [S]” value in series [4] was determined as 0.
Regarding I483D, the “chaperone activity / cell viability (in words)” value in series [5] is recorded as “negligible chaperone activity; also recorded: destroy chaperone activity”. Besides, in series [2] (20°C), the “kcat (ATP hydrolysis)” value was 0.00452 ± 0.000183 s⁻¹. Further, the “ATP hydrolysis (in words)” value in series [2] is “constitutively high ATPase activities”. Besides, in series [4], the “KeqS = [R] / [S]” value was determined as 0. Further, the “phenotype of mutants (in words)” value in series [3] is “profoundly defective”.
Take V389D: the “phenotype of mutants (in words)” value in series [3] is on record as “profoundly defective”.
Take I160D: the “ATP hydrolysis (in words)” value in series [2] was “constitutively high ATPase activities”. For the same substance, the “phenotype of mutants (in words)” value in series [3] is “profoundly defective”.
In the case of D148I, the “W102 fluorescence of D148 mutants (in words)” value in series [1] is “quenched and blue-shifted to beyond wild-type levels”. Further, in series [5], the “chaperone activity / cell viability (in words)” value is on record as “destroy chaperone activity”. Further, in series [6], the “allosteric state phenotype (in words)” value is given as “exclusive stabilization of the restraining R-state alternative”.
